These results are taken from PubChem BioAssay.

Values joined by “and” are separate entries in the source; they are usually repeats but may differ in a detail not shown here. Identical values can stand only once. Active and inactive are the calls of the source.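 Rule for the calls, unless noted: active = viability at or below 10% of carrier control in both of two separate runs; inconclusive = viability at or below 10% in only one of the two runs; inactive = the rest.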

In general, viability refers to a read-out of living cells in per cent, often relative to untreated cells. The term inhibition denotes the change of the read-out against control, counted positive when it falls.

A short description of experiment [1]: reduced viability of SK-BR-3 breast cancer cells – cell-based, 24 h, human, pilot screen (AID 572).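 Note: compound exposure lasted between 18 and 24 h rather than exactly 24 h; 100% = carrier-treated control wells.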 Conditions: SK-BR-3 viability, CellTiter-Glo luminescence, at 10 µM, stronger effect = lower value.
A short description of experiment [2]: HUVEC growth inhibition – cell-based, human, primary screen (AID 575;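 active = viability at or below 30% in both replicate assays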;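 note: 100% = median of untreated cell wells with 0.1% DMSO on each plate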). The settings on record: HUVEC proliferation, CellTiter-Glo luminescence, 72 h; at 10 µM; stronger effect = lower value. The procedure, abridged: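 Assay system: Primary human umbilical vein endothelial cells | Quantity: 1250 cells per well | Medium: Supplemented EBM, 2% fetal bovine serum | Detection: CellTiter-Glo luminescence measuring cellular ATP | Read-out: % viability vs DMSO wells | Plate: Collagen-coated 384-well format | Times: 72 h exposure, 37 °C, 5% CO2, 30 min RT equilibration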

The nature of experiment [3]: H69AR cell proliferation blockers – human, duplicate replicates, primary screen (AID 580;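 active = viability at or under a set limit in both replicates, limit being median viability minus 3 SD, cut at about 48% in these data, passing the limit was not always enough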;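 note: 100% = mean luminescence of untreated wells and 0% = no signal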). The settings on record: H69AR lung tumor cells viability, ATP luminescence, 72 h; at 10 µM; stronger effect = lower value.
Experiment [4] is described as follows: MRP1 drug-resistance reversers in H69AR cells – cell-based, doxorubicin co-treatment, pilot screen (AID 601;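 active = viability loss from added drug above about 55%, and viability with drug at most 40%, in both replicates, limit read from the data, passing the limit was not always enough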). Conditions: CellTiter-Glo, 72 h, at 10 µM; for differential viability (reversal): stronger effect = higher value. For orientation: In ATP-based viability assays light output follows the ATP content of the culture.
Experiment [5] in a line: yeast transport mutant growth inhibition pilot in 384-well plates, post-Golgi transport modulator project (AID 636; in the data active = inhibition above about 31%). The settings on record: absorbance 615 nm, about 18 h, stronger effect = higher value.
Experiment [6] can be described thus: growth suppression of yeast trafficking mutant, preliminary HTS, modulators of trafficking downstream of Golgi apparatus project, 1536-format plate, OD 615 nm (AID 637; in the data active = inhibition above about 30%). The settings on record: yeast transport mutant growth, absorbance 615 nm, 18 h; stronger effect = higher value.
Where [7] appears, read: H69AR cells + 2 uM doxorubicin, measured here: viability with 2 uM doxorubicin, stronger effect = lower value.
Setting [8] is: H69AR cells, compound alone cytotoxicity.

For `CCN(CC)CCNC(=O)c1ccc(NC(C)=O)cc1`, the viability was 136% (inactive) in experiment [1]; 96.6% (inactive) in experiment [2]; 94.8% (inactive) in experiment [3]; 102% in experiment [4] (setting [7]); 94.8% in experiment [4] (setting [8]). For the same compound, the differential viability (reversal) in experiment [4] (H69AR cells + 2 uM doxorubicin) was -6.82% (inactive). Besides, the inhibition in experiment [5] was -1.69% (inactive); in experiment [6], 3.5% (inactive).

As to `NC(=O)c1ccsc1NC(=O)COC(=O)Cc1ccsc1`, the viability in experiment [1] was 87% (inactive); in experiment [2] it was 100% (inactive); in experiment [3], 110% (inactive); in experiment [4] (setting [7]), 110%; in experiment [4] (setting [8]), 110%. Also, in experiment [4] (H69AR cells + 2 uM doxorubicin), the differential viability (reversal) is -0.11% (inactive). The inhibition in experiment [5] was -4.25% (inactive); in experiment [6], 1.27% (inactive).

Regarding `CC1CN(S(=O)(=O)c2ccc(Cl)c(C(F)(F)F)c2)CC(C)O1` (stereo unspecified), the viability is 68% (inactive) in experiment [1]; 111% (inactive) in experiment [2]; 100% (inactive) in experiment [3]; 91.8% in experiment [4] (setting [7]); 100% in experiment [4] (setting [8]). The differential viability (reversal) in experiment [4] (H69AR cells + 2 uM doxorubicin) is 8.69% (inactive). Moreover, the inhibition in experiment [5] is -9.32% (inactive); in experiment [6] it was 2% (inactive).

Turning to `O=C(CN(Cc1ccc(F)cc1)C(=O)c1ccco1)NCc1ccc(F)cc1`, the viability in experiment [1] is 104% (inactive); in experiment [2], 112% (inactive); in experiment [3] it was 94.1% (inactive); in experiment [4] (setting [7]) it was 75.6%; in experiment [4] (setting [8]), 94.1%. In addition, in experiment [4] (H69AR cells + 2 uM doxorubicin), the differential viability (reversal) was 18.5% (inactive). Moreover, the inhibition in experiment [5] was -8% (inactive); in experiment [6], -6.91% (inactive).

`COC(=O)CS(=O)(=O)c1nnc([C@H](Cc2ccccc2)NC(=O)OC(C)(C)C)o1`: the viability in experiment [1] is 77.5% (inactive); in experiment [2] it was 3.82% (active); in experiment [3], 1.21% (active); in experiment [4] (setting [7]), 0.69%; in experiment [4] (setting [8]), 1.21%. Also, the differential viability (reversal) in experiment [4] (H69AR cells + 2 uM doxorubicin) is 0.515% (inactive). Moreover, the inhibition in experiment [5] was -5.45% (inactive); in experiment [6], -12.3% (inactive).

With `CN(Cc1ccc(-n2cccn2)cc1)C(=O)c1cnn2c1NC(c1ccco1)CC2C(F)(F)F` (stereo unspecified), the viability in experiment [1] was 74% (inactive); in experiment [2], 82.3% (inactive); in experiment [3], 78.4% (inactive); in experiment [4] (setting [7]) it was 85.8%; in experiment [4] (setting [8]) it was 78.4%. In experiment [4] (H69AR cells + 2 uM doxorubicin), the differential viability (reversal) was -7.45% (inactive). The inhibition in experiment [5] is 2.88% (inactive); in experiment [6] it was -0.36% (inactive).

Regarding `C=CCNC(=O)C1CC(=O)N(c2ccc(OCC(=O)Nc3ccc(OC)cc3)cc2)C1` (stereo unspecified), the viability in experiment [1] was 99% (inactive); in experiment [2], 112% (inactive); in experiment [3], 108% (inactive); in experiment [4] (setting [7]), 103%; in experiment [4] (setting [8]) it was 108%. Further, the differential viability (reversal) in experiment [4] (H69AR cells + 2 uM doxorubicin) was 5.12% (inactive). Moreover, the inhibition in experiment [5] is -0.81% (inactive); in experiment [6], -0.18% (inactive).

Turning to `Cc1ccc(CNc2cc(-c3nn4c(C)nnc4s3)ccc2C)s1`, the viability in experiment [1] was 88% (inactive); in experiment [2], 45.1% (inactive); in experiment [3], 58.8% (inactive); in experiment [4] (setting [7]) it was 40.5%; in experiment [4] (setting [8]), 58.8%. In addition, the differential viability (reversal) in experiment [4] (H69AR cells + 2 uM doxorubicin) was 18.3% (inactive). Besides, the inhibition in experiment [5] is -2.6% (inactive); in experiment [6], 12.3% (inactive).

Regarding `COc1cccc(/C=N/n2c(-c3ccco3)nc3ccccc3c2=O)c1`, the viability is 71% (inactive) in experiment [1]; 105% (inactive) in experiment [2]; 73.2% (inactive) in experiment [3]; 85.4% in experiment [4] (setting [7]); 73.2% in experiment [4] (setting [8]). Further, the differential viability (reversal) in experiment [4] (H69AR cells + 2 uM doxorubicin) was -12.3% (inactive). Besides, the figures for the inhibition in experiment [5] and in experiment [6] were -6.76% (inactive) and 2.36% (inactive), respectively.

On to `CCc1nnc(SCC(=O)NC2CCCCC2)nc1CC`, for which the viability is 94% (inactive) in experiment [1]; 92.5% (inactive) in experiment [2]; 97.9% (inactive) in experiment [3]; 84.8% in experiment [4] (setting [7]); 97.9% in experiment [4] (setting [8]). In experiment [4] (H69AR cells + 2 uM doxorubicin), the differential viability (reversal) is 13.1% (inactive). Besides, the inhibition is -4.29% (inactive) in experiment [5] and -7.7% (inactive) in experiment [6].

On to `Nc1nc(Cl)nc2c1ncn2[C@H]1C[C@H](O)[C@@H](CO)O1`, for which the viability in experiment [1] was 116% (inactive) and 105% (inactive); in experiment [2], 67% (inactive) and 36.3% (inactive); in experiment [3] it was 93.8% (inactive); in experiment [4] (setting [7]) it was 103% and 81.2%; in experiment [4] (setting [8]), 93.8% and 49.4%. In addition, the differential viability (reversal) in experiment [4] (H69AR cells + 2 uM doxorubicin) is -9.28% (inactive) and -31.8% (inactive). The inhibition in experiment [5] was 2.34% (inactive) and 0.52% (inactive); in experiment [6] it was 1% (inactive) and -1% (inactive).

As for `CCc1c(C)nc2ncnn2c1N1CCC(C(=O)NCc2cccc(OC)c2)CC1`, the viability in experiment [1] is 134% (inactive); in experiment [2], 85.8% (inactive); in experiment [3], 89.9% (inactive); in experiment [4] (setting [7]), 99.7%; in experiment [4] (setting [8]) it was 89.9%. The differential viability (reversal) in experiment [4] (H69AR cells + 2 uM doxorubicin) was -9.81% (inactive). Besides, the inhibition was -3.7% (inactive) in experiment [5] and -1.29% (inactive) in experiment [6].
